Entries after “also recorded” stand apart in the source; their conditions may differ. Like-named read-outs stand apart in the source and are kept apart here. Where a SMILES comes first, the peptide text is derived from it. The star is where a group is joined. Cbz = O=C(OCc1ccccc1)*
What was measured:
HDAC6 [1] = molecular target: T1, HDAC6 (Homo sapiens, UniProt Q9UBN7); experiment: HDAC deacetylase homogenous fluorescence assay, HDAC6; format: biochemical; settings: for concentration above which HDAC6 was inhibited: data not shown
T1 sequence (Q9UBN7 1-1215): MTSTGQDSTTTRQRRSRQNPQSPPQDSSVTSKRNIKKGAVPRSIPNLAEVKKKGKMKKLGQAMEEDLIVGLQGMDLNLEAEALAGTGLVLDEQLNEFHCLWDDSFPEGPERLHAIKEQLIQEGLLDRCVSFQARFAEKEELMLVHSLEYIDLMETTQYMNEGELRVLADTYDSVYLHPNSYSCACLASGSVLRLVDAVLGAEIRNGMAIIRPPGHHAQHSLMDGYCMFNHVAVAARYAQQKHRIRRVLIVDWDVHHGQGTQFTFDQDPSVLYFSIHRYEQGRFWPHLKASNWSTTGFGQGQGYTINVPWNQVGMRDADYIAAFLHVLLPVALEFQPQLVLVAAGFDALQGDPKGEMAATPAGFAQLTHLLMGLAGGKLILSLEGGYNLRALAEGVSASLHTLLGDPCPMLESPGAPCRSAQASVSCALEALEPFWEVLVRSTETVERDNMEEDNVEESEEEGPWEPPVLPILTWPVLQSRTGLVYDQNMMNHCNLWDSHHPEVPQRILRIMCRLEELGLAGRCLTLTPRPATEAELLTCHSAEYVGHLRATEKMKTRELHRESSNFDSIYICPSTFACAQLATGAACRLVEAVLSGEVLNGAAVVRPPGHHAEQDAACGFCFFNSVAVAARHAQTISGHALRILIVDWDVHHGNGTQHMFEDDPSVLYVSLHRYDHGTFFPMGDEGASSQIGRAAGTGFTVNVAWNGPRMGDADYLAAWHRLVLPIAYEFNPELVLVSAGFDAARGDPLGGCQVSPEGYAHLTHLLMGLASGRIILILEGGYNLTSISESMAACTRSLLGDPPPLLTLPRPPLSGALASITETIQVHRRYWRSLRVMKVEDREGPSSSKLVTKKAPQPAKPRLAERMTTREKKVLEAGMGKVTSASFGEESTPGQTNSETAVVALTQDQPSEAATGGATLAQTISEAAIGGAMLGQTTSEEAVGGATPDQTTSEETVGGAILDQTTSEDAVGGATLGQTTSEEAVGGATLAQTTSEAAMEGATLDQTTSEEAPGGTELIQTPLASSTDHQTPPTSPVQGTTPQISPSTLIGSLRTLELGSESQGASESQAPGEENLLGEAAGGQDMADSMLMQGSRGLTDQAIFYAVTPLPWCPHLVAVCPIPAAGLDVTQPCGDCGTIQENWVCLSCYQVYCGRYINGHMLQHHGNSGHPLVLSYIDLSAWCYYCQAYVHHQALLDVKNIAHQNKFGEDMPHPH
Method in brief: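 Baculovirus-expressed recombinant human enzyme (HDAC3 as HDAC3/N-CoR2 complex) incubated with serially diluted test compound over a 12-point titration. Substrate: acetylated AMC-K(Ac)GL. Deacetylated product cleaved by lysine peptidase to free MCA, read at ex 355/em 460 nm. Data normalised to control plate by plate. IC50 and SD from non-linear regression; Ki via Cheng-Prusoff, Ki = IC50/(1+[S]/Km).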

FLT-3 and STAT5 = experiment: Western blot of FLT-3 and STAT5 levels in MV4-11 cells; format: cell-based, human; settings: for effect on FLT-3 and STAT5 protein levels: 3 hr post-treatment
Method in brief: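 MV4-11 cells cultured with 10% heat-inactivated FBS at 37°C, 5% CO2. Exposed to a concentration series of test compound, harvested 3 hr post-treatment. Lysed in low-salt Tris pH 7.4 buffer containing 1 μM TSA and sonicated. Lysates denatured in LDS and run on 4–12% gradient gels. Blots probed for FLT-3, STAT5, Erk and phospho-Erk; HRP secondary with ECL detection.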

Hsp90 acetylation [2] = experiment: Immunoprecipitation/immunoblot of Hsp90 acetylation in MV4-11 cells; format: cell-based, human; settings: 3 hr post-treatment
Method in brief: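 MV4-11 AML cells (10% heat-inactivated FBS, 37°C, 5% CO2) treated with test compound, harvested 3 hr post-treatment. Cells washed in cold HBSS, lysed 30 min in low-salt buffer (50 mM Tris-HCl pH 7.4, 150 mM NaCl, 10% glycerol, Triton X-100, protease/phosphatase inhibitors, 1 μM TSA), then sonicated. Hsp90 pulled down on Hsp90-conjugated beads for 1 hr. Blots probed for Hsp90, acetyl-lysine and acetyl-Hsp90 K69.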

ubiquitinated protein = experiment: Western blot of total ubiquitinated protein in MV4-11 cells; format: cell-based, human; settings: within 3 hr
acetylated tubulin [3] = experiment: Western blot of acetylated tubulin in MV4-11 cells; format: cell-based, human
Method in brief: (§1)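 MV4-11 cells (10% heat-inactivated FBS, 37°C, 5% CO2) treated with test compound at a range of concentrations. Washed in cold HBSS and lysed 30 min in low-salt Tris pH 7.4 buffer with protease/phosphatase inhibitors and 1 μM TSA, then sonicated. LDS-denatured lysates run on 4–12% gradient gels. Probes: acetyl-H3, acetyl-H4, total H3, acetyl-α-tubulin, tubulin. HRP secondary, ECL read-out.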

[4] = tested on: full panel of human recombinant HDAC enzymes; experiment: Inhibition profile over full panel of HDACs; format: biochemical
Method in brief: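 Panel of recombinant human HDAC1–11, 12-point titration of test compound per isozyme. Substrates: AMC-K(Ac)GL for HDAC1, 2, 3/N-CoR2, 6 and 10; AMC-K(TFA)GL for HDAC4, 5, 7, 8, 9 and 11. Peptidase-released MCA fluorescence at ex 355/em 460 nm, normalised to controls. IC50 by non-linear regression.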

[5] = tested on: mitogen stimulated proliferating PBMC; experiment: MTS cell proliferation assay, proliferating PBMC; format: cell-based, human; settings: proliferating PBMC vs AML cells ex vivo
[6] = tested on: acetylated histone H3 and H4; experiment: Western blot of acetylated histone H3/H4 in MV4-11 cells; format: cell-based, human
Method in brief: as §1

acetylated tubulin [7] = experiment: Western blot of acetylated tubulin in PBMC; format: cell-based, human; settings: PBMC from normal donors, 3 hr post-treatment
Hsp90 acetylation [8] = settings: 16 hrs post inhibitor treatment; cited from earlier work
HDAC6 [9] = settings: cited from earlier work

| Compound | effect on FLT-3 and STAT5 protein levels (FLT-3 and STAT5) | induction of Hsp90 acetylation (Hsp90 acetylation [2]) | induction of acetylated tubulin (acetylated tubulin [3]) | effect on acetylated histone H3/H4 levels [6] | also measured |
| --- | --- | --- | --- | --- | --- |
| Vitamin K2 | – | – | – | – | concentration above which HDAC6 was inhibited (HDAC6 [1]): above 200 μM |
| CC(/C=C/C(=O)NO)=C\[C@@H](C)C(=O)c1ccc(N(C)C)cc1 [TSA] | did not induce Hsp90 acetylation or reduce FLT-3 and STAT5 levels | did not induce Hsp90 acetylation | – | – | – |
| CC1=C(C/C=C(\C)CCC[C@H](C)CCC[C@H](C)CCCC(C)C)C(=O)c2ccccc2C1=O [Vitamin K1] | – | – | – | – | concentration above which HDAC6 was inhibited (HDAC6 [1]): above 200 μM |
| O=C1C=C(NCc2ccccc2)C(=O)c2ccccc21 [NQN-1, 2-benzyl-amino-naphthoquinone] | decrease within 3 hr | induces Hsp90 acetylation | selectively induced hyperacetylated tubulin | without an increase in histone H3 and H4 acetylation; also recorded: unexpectedly caused a decrease in acetylated histone H4 | total ubiquitinated protein level (ubiquitinated protein): increase in total ubiquitinated protein level; HDAC inhibition profile / selectivity over the panel [4]: did not inhibit other HDACs in our panel; selectivity, proliferating PBMC over AML (MV4-11) cell toxicity [5]: 4 fold; IC50 (HDAC6 [1]; read-out: HDAC6 IC50, 12 point titration, acetylated substrate): 5.54 ± 0.9 µM; Ki (HDAC6 [1]; read-out: HDAC6 Ki, converted from IC50 using Cheng-Prusoff equation): 1.3 ± 0.22 µM; tubulin acetylation level in PBMC (acetylated tubulin [7]): did not increase |
| O=C(CCCCCCC(=O)Nc1ccccc1)NO [SAHA, Suberoylanilide hydroxamic acid] | did not induce Hsp90 acetylation or reduce FLT-3 and STAT5 levels | did not induce Hsp90 acetylation | induces both acetylated tubulin and histone | induces both acetylated tubulin and histone | – |
| O=C(CCCCCCC(=O)Nc1ccc([C@H]2O[C@@H](CSc3nc(-c4ccccc4)c(-c4ccccc4)o3)C[C@@H](c3ccc(CO)cc3)O2)cc1)NO [tubacin] | – | – | – | decreases in acetylated histones | induction of Hsp90 acetylation (Hsp90 acetylation [8]): does not significantly increase Hsp90 acetylation |
| CC1=CC(=O)c2ccccc2C1=O [vitamin K3, 2-methyl-naphthoquinone] | – | – | – | – | HDAC inhibition profile / selectivity over the panel [4]: selectively inhibited HDAC6 and HDAC8 at low μM; IC50 (HDAC6 [1]): 25 µM |
| CN1CCc2c(c3ccccc3n2Cc2ccc(C(=O)NO)cc2)C1 [tubastatin A] | – | No induction of Hsp90 acetylation | higher induction of tubulin acetylation | decreases in acetylated histones | selectivity for HDAC6 over HDAC1 (HDAC6 [9]): > 1000 |
| CC(C)C[C@@H](C=O)NC(=O)[C@H](CC(C)C)NC(=O)[C@H](CC(C)C)NC(=O)OCc1ccccc1 [MG132] (Cbz-Leu-Leu-Leu-aldehyde) | – | – | – | – | prevention of STAT5 degradation caused by HDAC6 inhibition (FLT-3 and STAT5; 10 μM MG132 co-treatment): did not prevent STAT5 degradation; rescue of FLT-3 degradation caused by HDAC6 inhibition (FLT-3 and STAT5; 10 μM MG132 co-treatment): rescued |
| Cc1ccc(NC(=O)CCCCCC(=O)Nc2ccccc2N)cc1 [inhibitor 106] | did not induce Hsp90 acetylation or reduce FLT-3 and STAT5 levels | did not induce Hsp90 acetylation | – | only induces hyperacetylated histone H3/H4 | – |
